Structures are written as SMILES.

Data set [1] has as its system Mus musculus. Nature of the data set: Induction of weight loss in C3H/HeN mouse at 1.4 umol/kg, ip after 60 days (reference value: 31.5 +/- 8.2 %). The class given is functional.
Data set [2] deals with Mus musculus. Nature of the data set: Induction of weight loss in C3H/HeN mouse at 4.2 umol/kg, ip after 60 days (reference value: 30.1 +/- 5.9 %). The data set is classed as functional.
Data set [3] relates to Mus musculus. Kind of data set: Toxicity in C3H/HeN mouse assessed as loss of appetite at 4.2 uM/kg, ip after 60 days. To be noted: in vivo, 1440 h. The data set is classed as organism-based. The gist of the method:
(§1)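 Male C3H/HeN mice, about 50 days old and in groups of 4, received one ip dose in 42% aqueous DMSO on day 1 after 7–10 days of baseline monitoring; vehicle-only animals served as controls. Food and water intake and body weight were recorded 2–3 times weekly for 60 days. General health was checked by observing clinical signs.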

Data set [4] relates to Mus musculus. Nature of the data set: Toxicity in C3H/HeN mouse assessed as perceptible deterioration in health at 4.2 uM/kg, ip after 60 days. Conditions: in vivo, 1440 h. The class given is organism-based. The gist of the method: as §1
The test system of data set [5] is Mus musculus. Nature of the data set: Induction of weight loss in C3H/HeN mouse at 0.47 umol/kg, ip after 60 days (reference value: 27.7 +/- 4.6 %). The data set is classed as functional.
In data set [6] the test system is Mus musculus. Kind of data set: Toxicity in C3H/HeN mouse assessed as difficulty in drinking at 4.2 uM/kg, ip after 60 days. The data set is classed as organism-based. To be noted: in vivo, 1440 h.
Data set [7] relates to Mus musculus. Nature of the data set: Toxicity in C3H/HeN mouse assessed as difficulty in eating at 4.2 uM/kg, ip after 60 days. Conditions: in vivo, 1440 h. The class given is organism-based.
For data set [8], the system named is Mus musculus. Nature of the data set: Induction of weight loss in C3H/HeN mouse at 0.14 umol/kg, ip after 60 days (reference value: 41.6 +/- 8.7 %). The class given is functional.
The subject of data set [9] is Mus musculus. Kind of data set: Induction of weight loss in C3H/HeN mouse at 0.42 umol/kg, ip after 60 days (reference value: 23.6 +/- 3.7 %). The class given is functional.
Data set [10] relates to Mus musculus. Kind of data set: Induction of weight loss in C3H/HeN mouse at 1.4 umol/kg, ip after 60 days (reference value: 26.1 +/- 7.9 %). The data set is classed as functional.
For data set [11], the system named is Mus musculus. Nature of the data set: Induction of weight loss in C3H/HeN mouse at 4.2 umol/kg, ip after 60 days (reference value: 26.1 +/- 7.8 %). The data set is classed as functional.
The test system of data set [12] is Mus musculus. Kind of data set: Toxicity in C3H/HeN mouse assessed as mortality at 4.2 umol/kg, ip after 15 days. The class given is organism-based. Conditions: in vivo, 360 h. The gist of the method:
(§2)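 Male C3H/HeN mice, about 50 days old, in groups of 4. Baseline body weight and food and water intake were recorded for 7–10 days before treatment. A single ip injection in 42% aqueous DMSO was given on day 1, with vehicle-only controls. Body weight and food and water intake were then monitored 2–3 times per week for 60 days, with deaths noted.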

In data set [13] the test system is Mus musculus. Kind of data set: Toxicity in C3H/HeN mouse assessed as mortality at 4.2 umol/kg, ip. The class given is organism-based. Conditions: in vivo. The gist of the method: as §2
Data set [14] concerns Mus musculus. Kind of data set: Induction of weight loss in C3H/HeN mouse at 4.2 umol/kg, ip after 60 days (reference value: 27.7 +/- 4.6 %). The class given is functional.
In data set [15] the test system is Mus musculus. Kind of data set: Induction of weight loss in C3H/HeN mouse at 37.8 umol/kg, ip after 60 days (reference value: 31.5 +/- 8.2 %). The class given is functional.
Data set [16] has as its system Mus musculus. Kind of data set: Induction of weight loss in C3H/HeN mouse at 12.6 umol/kg, ip after 60 days (reference value: 18.8 +/- 1.8 %). The class given is functional.
Data set [17] has as its system Mus musculus. Nature of the data set: Induction of weight loss in C3H/HeN mouse at 50.2 umol/kg, ip after 60 days (reference value: 27.4 +/- 9.4 %). The data set is classed as functional.
Data set [18] has as its system Mus musculus. Nature of the data set: Toxicity in C3H/HeN mouse assessed as mortality at 117 umol/kg, ip. To be noted: in vivo. The class given is organism-based. The gist of the method: as §2
The test system of data set [19] is Mus musculus. Kind of data set: Induction of weight loss in C3H/HeN mouse at 37.8 umol/kg, ip after 60 days (reference value: 23.9 +/- 4.6 %). The class given is functional.
Data set [20] relates to Mus musculus. Nature of the data set: Induction of weight loss in C3H/HeN mouse at 37.8 umol/kg, ip after 60 days (reference value: 35.6 +/- 3.1 %). The class given is functional.
For data set [21], the system named is Mus musculus. Kind of data set: Toxicity in C3H/HeN mouse assessed as mortality at 12.6 umol/kg, ip. The class given is organism-based. Conditions: in vivo. The gist of the method: as §2
In data set [22] the test system is Mus musculus. Kind of data set: Induction of weight loss in C3H/HeN mouse at 4.2 umol/kg, ip after 60 days (reference value: 33.3 +/- 5.0 %). The data set is classed as functional.
Data set [23] deals with Mus musculus. Kind of data set: Induction of weight loss in C3H/HeN mouse at 12.6 umol/kg, ip after 60 days (reference value: 41.6 +/- 8.7 %). The class given is functional.
The test system of data set [24] is Mus musculus. Nature of the data set: Induction of weight loss in C3H/HeN mouse at 377 umol/kg, ip after 60 days (reference value: 24.5 +/- 3.5 %). The class given is functional.
Data set [25] concerns Mus musculus. Kind of data set: Induction of weight loss in C3H/HeN mouse at 1130 umol/kg, ip after 18 days (reference value: 12.8 +/- 1.5 %). The data set is classed as functional.

For the compound `Cn1c(C[N+](C)(C)Cc2ccc(/C=C/C(=O)N3CC(CCl)c4c3cc(N)c3ccccc43)cc2)ccc1[N+](=O)[O-].[Br-]` (centres undefined), the Activity with Mus musculus [1] is reported as 19%; in the data set with Mus musculus [2], -4.1%; in the data set with Mus musculus [3], “Non-toxic”; in the data set on Mus musculus [4], “Non-toxic”; in the data set on Mus musculus [5], 38.3%; in the data set on Mus musculus [6], “Non-toxic”. Also, the Activity entry in the data set with Mus musculus [7] is given as “Non-toxic”.

With `Cn1c(C[N+](C)(C)Cc2ccc(/C=C/C(=O)N3CC(CCl)c4c3cc(N)c3ccccc43)cc2)ccc1S(C)(=O)=O.[Br-]` (centres undefined), the values for the Activity in the data set with Mus musculus [8], in the data set with Mus musculus [9] and in the data set on Mus musculus [10] were 44.1%, -7.6% and -22.8%, respectively.

With `CN(Cc1ccc(/C=C/C(=O)N2CC(CCl)c3c2cc(N)c2ccccc32)cc1)Cc1ccc([N+](=O)[O-])n1C` (centres undefined), the Activity in the data set on Mus musculus [11] is on record as 21%; with Mus musculus [12], “Toxic”.

On to `C[N+](C)(C)Cc1ccc(/C=C/C(=O)N2CC(CCl)c3c2cc(N)c2ccccc32)cc1.[Cl-]` (centres undefined), for which the Activity entry in the data set on Mus musculus [13] is “Toxic”; in the data set with Mus musculus [5] it was 17%.

With `Cn1c(C[N+](C)(C)Cc2ccc(/C=C/C(=O)N3CC(CCl)c4c3cc(O)c3ccccc43)cc2)ccc1[N+](=O)[O-].[Br-]` (centres undefined), the Activity with Mus musculus [14] turned out to be 18.8%.

Take `Cn1c(C[N+](C)(C)Cc2ccc(/C=C/C(=O)N3CC(CO)c4c3cc(N)c3ccccc43)cc2)ccc1[N+](=O)[O-].[Br-]` (centres undefined): the Activity in the data set on Mus musculus [15] came out at 18.8%; in the data set with Mus musculus [16], 23.7%.

Consider `Cn1c(C[N+](C)(C)Cc2ccc(/C=C/C(=O)N3CC(CO)c4c3cc(N)c3ccccc43)cc2)ccc1S(C)(=O)=O.[Br-]` (centres undefined), for which the Activity is on record as 42.6% with Mus musculus [17], “Toxic” in the data set on Mus musculus [18] and 36.8% with Mus musculus [19].

As for `CC1CN(C(=O)/C=C/c2ccc(C[N+](C)(C)Cc3ccc([N+](=O)[O-])n3C)cc2)c2cc(N)c3ccccc3c21.[Br-]` (centres undefined), the values for the Activity with Mus musculus [14] and in the data set on Mus musculus [20] were 26% and 43.2%, respectively.

With `CC1CN(C(=O)/C=C/c2ccc(C[N+](C)(C)Cc3ccc(S(C)(=O)=O)n3C)cc2)c2cc(N)c3ccccc3c21.[Br-]` (centres undefined), in the data set on Mus musculus [20], the Activity came to 30.4%.

Turning to `Cn1c(C[N+](C)(C)CCCCCC(=O)N2CC(CCl)c3c2cc(N)c2ccccc32)ccc1S(C)(=O)=O.O=C([O-])C(F)(F)F` (centres undefined), the Activity result in the data set on Mus musculus [21] was “Toxic”; in the data set with Mus musculus [22] it was 16.8%.

Regarding `Cn1c(C[N+](C)(C)CCCCCCC(=O)N2CC(CCl)c3c2cc(N)c2ccccc32)ccc1S(C)(=O)=O.O=C([O-])C(F)(F)F` (centres undefined), the figures for the Activity in the data set on Mus musculus [23] and in the data set with Mus musculus [22] were 2.9% and 11.6%, respectively.

Take `CN(N=O)C(=O)N[C@@H](C=O)[C@@H](O)[C@H](O)[C@H](O)CO` [STREPTOZOCIN]: the Activity in the data set with Mus musculus [24] is 23.7%; in the data set with Mus musculus [25], -22.1%.
